The text below walks through data of ChEMBL document CHEMBL4406804, “Discovery of a Potent Steroidal Glucocorticoid Receptor Antagonist with Enhanced Selectivity against the Progesterone and Androgen Receptors (OP-3633)” (J Med Chem, 2019).

Structures are written as SMILES. In brackets after ≈: the same amount, converted by molar mass. A value given as a limit tells only on which side of the number the result lay.

Data set [1] can be described thus: AUC in dog at 5 mg/kg, po. In kind it is ADME, organism-based, Canis lupus familiaris. The following applies: in vivo.
Data set [2] addresses T1, Androgen receptor (Homo sapiens, UniProt P10275).
T1 sequence (P10275 whole entry): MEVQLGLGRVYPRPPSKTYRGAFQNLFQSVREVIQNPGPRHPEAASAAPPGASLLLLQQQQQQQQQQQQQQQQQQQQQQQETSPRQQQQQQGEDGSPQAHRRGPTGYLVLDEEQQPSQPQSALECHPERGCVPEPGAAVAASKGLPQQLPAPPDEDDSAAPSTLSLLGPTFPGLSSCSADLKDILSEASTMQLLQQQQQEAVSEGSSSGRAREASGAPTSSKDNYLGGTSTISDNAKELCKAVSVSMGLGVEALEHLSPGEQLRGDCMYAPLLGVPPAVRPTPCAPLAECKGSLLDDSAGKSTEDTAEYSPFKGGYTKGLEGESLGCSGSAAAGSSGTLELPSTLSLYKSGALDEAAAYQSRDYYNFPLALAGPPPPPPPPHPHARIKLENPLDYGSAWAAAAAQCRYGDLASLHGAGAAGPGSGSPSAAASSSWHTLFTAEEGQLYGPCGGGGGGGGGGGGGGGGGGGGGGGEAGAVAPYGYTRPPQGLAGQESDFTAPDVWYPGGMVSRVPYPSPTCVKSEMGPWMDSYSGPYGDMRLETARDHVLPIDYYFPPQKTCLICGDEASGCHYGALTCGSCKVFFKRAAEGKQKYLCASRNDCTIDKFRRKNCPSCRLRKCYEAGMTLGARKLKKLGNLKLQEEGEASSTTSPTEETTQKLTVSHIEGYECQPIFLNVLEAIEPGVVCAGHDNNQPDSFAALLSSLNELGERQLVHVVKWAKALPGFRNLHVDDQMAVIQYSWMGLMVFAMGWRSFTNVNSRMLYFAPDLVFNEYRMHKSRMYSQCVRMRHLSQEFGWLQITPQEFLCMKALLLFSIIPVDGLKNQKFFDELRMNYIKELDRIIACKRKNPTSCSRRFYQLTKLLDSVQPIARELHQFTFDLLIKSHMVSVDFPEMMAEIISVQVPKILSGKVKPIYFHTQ
Put plainly: Agonist activity at human androgen receptor in human LNCAP cells harboring firefly luciferase gene after 20 hrs by One-Glo luciferase reporter gene assay relative to mifepristone. In kind it is cell-based. The method, boiled down: (§1)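 Cell-based luciferase reporter assays for GR, AR and PR, run in agonist and antagonist modes. Potency and Emax are averages of at least two determinations, reported with SD.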

Data set [3] is described as follows: Clearance in mini-pig at 0.5 mg/kg, iv. The following applies: in vivo. In kind it is ADME, organism-based, Sus scrofa domesticus.
The target in the next data set is CYP3A4 (Homo sapiens, UniProt P08684). Put plainly: Inhibition of CYP3A4 (unknown origin) at 10 uM using midazolam as substrate relative to control. The following applies: probe midazolam. In kind it is ADME.
Chain of CYP3A4 (P08684 whole entry): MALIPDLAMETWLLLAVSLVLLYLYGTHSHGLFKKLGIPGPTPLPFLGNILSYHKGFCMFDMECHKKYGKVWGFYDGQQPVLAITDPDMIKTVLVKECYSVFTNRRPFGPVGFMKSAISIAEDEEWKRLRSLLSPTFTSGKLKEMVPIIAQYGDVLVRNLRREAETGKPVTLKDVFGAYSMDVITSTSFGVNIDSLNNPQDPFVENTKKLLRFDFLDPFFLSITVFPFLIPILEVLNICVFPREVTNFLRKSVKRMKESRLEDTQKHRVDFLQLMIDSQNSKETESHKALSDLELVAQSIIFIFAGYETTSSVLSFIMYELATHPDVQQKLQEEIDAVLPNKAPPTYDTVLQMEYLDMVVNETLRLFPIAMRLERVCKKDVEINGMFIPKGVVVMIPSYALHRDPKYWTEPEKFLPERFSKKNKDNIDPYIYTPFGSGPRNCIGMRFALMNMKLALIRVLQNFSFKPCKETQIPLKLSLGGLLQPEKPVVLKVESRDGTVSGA
Data set [4] can be described thus: Solubility of compound in fasted state simulated gastric fluid at pH 1.2. In kind it is physicochemical.
In the next data set the target is T2, Progesterone receptor (Homo sapiens, UniProt P06401).
T2 sequence (P06401 whole entry): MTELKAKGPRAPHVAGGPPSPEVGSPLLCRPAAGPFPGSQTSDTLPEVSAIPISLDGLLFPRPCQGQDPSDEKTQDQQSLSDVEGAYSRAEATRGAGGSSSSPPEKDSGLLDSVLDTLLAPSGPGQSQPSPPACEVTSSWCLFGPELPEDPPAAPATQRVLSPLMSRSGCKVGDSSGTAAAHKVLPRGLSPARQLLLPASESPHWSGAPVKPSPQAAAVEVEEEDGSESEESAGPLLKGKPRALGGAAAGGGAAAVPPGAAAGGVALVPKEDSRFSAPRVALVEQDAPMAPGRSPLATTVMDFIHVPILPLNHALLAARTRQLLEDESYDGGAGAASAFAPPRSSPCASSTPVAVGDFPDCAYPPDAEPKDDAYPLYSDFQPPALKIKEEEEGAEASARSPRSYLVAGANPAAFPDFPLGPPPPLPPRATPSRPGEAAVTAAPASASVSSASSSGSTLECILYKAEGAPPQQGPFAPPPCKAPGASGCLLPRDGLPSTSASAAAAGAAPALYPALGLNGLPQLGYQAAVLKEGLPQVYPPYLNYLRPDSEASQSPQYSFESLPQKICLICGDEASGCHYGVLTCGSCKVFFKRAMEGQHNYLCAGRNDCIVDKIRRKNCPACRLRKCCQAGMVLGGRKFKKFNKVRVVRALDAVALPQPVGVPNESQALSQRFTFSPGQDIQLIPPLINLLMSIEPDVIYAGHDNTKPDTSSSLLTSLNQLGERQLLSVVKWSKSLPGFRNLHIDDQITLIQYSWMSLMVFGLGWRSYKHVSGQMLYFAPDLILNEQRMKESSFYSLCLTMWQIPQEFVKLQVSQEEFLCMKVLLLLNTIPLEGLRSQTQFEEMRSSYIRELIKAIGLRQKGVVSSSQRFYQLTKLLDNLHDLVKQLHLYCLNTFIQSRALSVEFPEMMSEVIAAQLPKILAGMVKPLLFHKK
Put plainly: Antagonist activity at human progesterone receptor expressed in CHO-K1 cells harboring firefly luciferase gene after 20 hrs by One-Glo luciferase reporter gene assay. In kind it is cell-based. In short, it runs like this:
as §1
(In general: In a reporter assay the amount or activity of a reporter protein is the signal.)

A further data set has as its target T3, Glucocorticoid receptor (Homo sapiens, UniProt P04150).
T3 sequence (P04150 whole entry): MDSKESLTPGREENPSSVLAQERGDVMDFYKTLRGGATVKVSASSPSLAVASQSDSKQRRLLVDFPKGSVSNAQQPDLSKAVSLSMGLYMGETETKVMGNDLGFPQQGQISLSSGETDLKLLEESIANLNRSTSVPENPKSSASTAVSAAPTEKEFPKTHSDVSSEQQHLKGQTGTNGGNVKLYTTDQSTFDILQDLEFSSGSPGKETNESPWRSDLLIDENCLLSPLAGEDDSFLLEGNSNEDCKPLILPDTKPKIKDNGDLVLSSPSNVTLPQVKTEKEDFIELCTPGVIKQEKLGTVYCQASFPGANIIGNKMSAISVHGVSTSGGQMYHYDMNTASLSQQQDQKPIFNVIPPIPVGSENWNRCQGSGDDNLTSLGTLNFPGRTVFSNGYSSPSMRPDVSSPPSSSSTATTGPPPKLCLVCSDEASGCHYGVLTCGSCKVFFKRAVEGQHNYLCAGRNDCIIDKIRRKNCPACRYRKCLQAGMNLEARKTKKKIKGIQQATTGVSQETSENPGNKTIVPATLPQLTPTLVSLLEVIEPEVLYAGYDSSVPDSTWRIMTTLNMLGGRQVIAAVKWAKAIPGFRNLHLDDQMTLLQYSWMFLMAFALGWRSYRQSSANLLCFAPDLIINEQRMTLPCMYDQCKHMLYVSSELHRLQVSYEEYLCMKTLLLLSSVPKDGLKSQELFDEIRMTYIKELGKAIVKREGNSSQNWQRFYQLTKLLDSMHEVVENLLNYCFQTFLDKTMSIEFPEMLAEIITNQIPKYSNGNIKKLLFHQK
Put plainly: Antagonist activity at human glucocorticoid receptor expressed in CHO-K1 cells harboring firefly luciferase gene after 20 hrs by One-Glo luciferase reporter gene assay. In kind it is cell-based.

Data set [5] concerns the target T1, Androgen receptor. In words: Agonist activity at human androgen receptor in human LNCAP cells harboring firefly luciferase gene after 20 hrs by One-Glo luciferase reporter gene assay. In kind it is cell-based.
Data set [6] in a line: Half-life in dog at 0.5 mg/kg, iv. In kind it is ADME, organism-based, Canis lupus familiaris. The following applies: in vivo.

`CC#C[C@]1(O)CC[C@H]2[C@@H]3CCC4=CC(=O)CC[C@]4(C)[C@H]3[C@@H](c3ccc(N(C)C)cc3)C[C@@]21C` showed an AUC in data set [1] of 5930 ng·h/mL. Besides, the Emax at 20 h on Androgen receptor [2] is 13.3%. The molecule further had a clearance in [3] of 12.5 mL/min/kg. The inhibition at 10 µM on CYP3A4 worked out at 34%. In [4], this molecule displayed a solubility of 1130 µM (≈ 504 µg/mL). Further, the IC50 at Progesterone receptor stood at 1140 nM; against Glucocorticoid receptor it was 29 nM. Moreover, on Androgen receptor [5], the EC50 is > 2500 nM. In data set [6], this molecule had a half-life of 16.2 h.

Broadly, the AUC is concentration integrated over time. Lower therefore signals low exposure. The Emax is the greatest response seen or fitted, relative to the assay's reference. As usually defined, the clearance is the rate of elimination divided by the concentration. The low end stands for inefficient removal, the high end for efficient removal. The term inhibition denotes the share of the control response that was lost under treatment. A higher inhibition goes with a response far below the control. The solubility is how much of the substance goes into solution per volume. High values mean much dissolved substance, low ones little dissolved substance. For orientation: IC50 means the concentration at which inhibition is half-maximal. A lower IC50 goes with greater potency in that assay. The term EC50 denotes the concentration giving half of the maximal effect. Read a low EC50 as greater potency. As a reminder, the half-life is how long it takes for the measured level to halve. Lower therefore signals fast loss.
